Measurements: ChEMBL document CHEMBL1143667, “Synthesis and pharmacological evaluation of 6,7-indolo/thiazolo-morphinans--further SAR of levorphanol” (J Med Chem, 2007)
The source made the active and inactive calls. No cut-off for these calls is given here.

Assays:
Mu-type opioid receptor [1] = molecular target: T1, Mu-type opioid receptor (Homo sapiens, UniProt P35372); assay: Displacement of [3H]DAMGO from human mu opioid receptor expressed in CHO membrane; type: cell membranes
Summary of the method: (§1)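 CHO membranes (0.5 mg protein/sample) incubated 60 min at 25 °C with [3H]DAMGO (µ) or [3H]U69,593 (κ) and 12 compound concentrations in 1 mL 50 mM Tris-HCl, pH 7.5. Nonspecific binding with 10 µM naloxone. Mean ± SEM of three experiments in triplicate.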

[2] = molecular target: T2, Delta-type opioid receptor (Homo sapiens, UniProt P41143); assay: Agonist activity at human delta opioid receptor expressed in CHO membrane assessed as stimulation of [35S]GTP-gamma-S binding; type: functional, cell membranes
T2 sequence (P41143 whole entry): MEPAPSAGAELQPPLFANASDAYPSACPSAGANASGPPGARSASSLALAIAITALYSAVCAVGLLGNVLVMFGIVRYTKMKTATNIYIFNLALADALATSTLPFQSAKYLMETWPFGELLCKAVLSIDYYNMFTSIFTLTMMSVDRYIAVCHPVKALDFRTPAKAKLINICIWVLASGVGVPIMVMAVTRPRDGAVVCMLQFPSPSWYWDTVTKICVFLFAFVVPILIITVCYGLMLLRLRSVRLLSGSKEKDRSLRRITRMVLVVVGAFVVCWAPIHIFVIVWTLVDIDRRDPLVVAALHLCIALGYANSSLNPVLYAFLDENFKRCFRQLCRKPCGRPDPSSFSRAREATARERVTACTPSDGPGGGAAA

[3] = molecular target: T2, Delta-type opioid receptor; assay: Antagonist activity at human delta opioid receptor expressed in CHO membrane assessed as inhibition of SNC80-induced [35S]GTPgammaS binding; type: functional, cell membranes
[4] = molecular target: T2, Delta-type opioid receptor; assay: Displacement of [3H]naltrindole from human delta opioid receptor expressed in CHO membrane; type: cell membranes
Summary of the method: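 CHO membranes (0.5 mg protein/sample) incubated at 25 °C with δ-specific radioligand and 12 compound concentrations in 1 mL 50 mM Tris-HCl, pH 7.5; nonspecific binding with 10 µM naloxone. Three experiments in triplicate.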

[5] = molecular target: T3, Kappa-type opioid receptor (Homo sapiens, UniProt P41145); assay: Antagonist activity at human kappa opioid receptor expressed in CHO membrane assessed as inhibition of U50488-induced [35S]GTP-gamma-S binding; type: functional, cell membranes
T3 sequence (P41145 whole entry): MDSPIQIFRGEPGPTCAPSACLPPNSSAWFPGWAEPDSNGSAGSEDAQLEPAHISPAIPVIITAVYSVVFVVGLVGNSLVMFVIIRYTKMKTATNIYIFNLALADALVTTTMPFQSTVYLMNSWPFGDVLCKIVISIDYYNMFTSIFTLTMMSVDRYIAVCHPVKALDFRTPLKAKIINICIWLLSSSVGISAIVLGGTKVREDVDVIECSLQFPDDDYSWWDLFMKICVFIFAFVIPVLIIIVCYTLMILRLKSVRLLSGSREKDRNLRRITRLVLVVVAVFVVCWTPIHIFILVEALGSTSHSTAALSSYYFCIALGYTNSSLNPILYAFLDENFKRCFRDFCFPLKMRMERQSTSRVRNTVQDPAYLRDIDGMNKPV
Summary of the method: (§2)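 Antagonism measured in CHO membranes expressing κ receptor with 100 nM U50,488, or µ receptor with 200 nM DAMGO, plus test compound and 0.8 nM [35S]GTPγS, 3 µM GDP. Filtration and scintillation readout; IC50 and Imax from three experiments in triplicate.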

[6] = molecular target: Opioid receptors; delta & kappa (Homo sapiens) (UniProt P41145+P41143); assay: Selectivity for human kappa opioid receptor over human delta opioid receptor; type: protein assay
Opioid receptors; delta & kappa (Homo sapiens), sequence (P41143 whole entry, looked up): as the sequence (P41143 whole entry) above
Opioid receptors; delta & kappa (Homo sapiens), sequence (P41145 whole entry, looked up): as the sequence (P41145 whole entry) above

Mu-type opioid receptor [7] = molecular target: T1, Mu-type opioid receptor; assay: Agonist activity at human mu opioid receptor expressed in CHO membrane assessed as stimulation of [35S]GTPgammaS binding; type: functional, cell membranes
Summary of the method: (§3)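 Membranes from CHO cells stably expressing human κ (15 µg protein/tube) or µ (7.5 µg/tube) receptor; 12 agonist concentrations, 60 min at 30 °C in Tris-HCl/MgCl2/NaCl/EGTA buffer pH 7.4 with 3 µM GDP and [35S]GTPγS (0.8 nM). Nonspecific binding with 10 µM unlabeled GTPγS; filtration, scintillation counting. Stimulation as % over basal; at least three experiments in triplicate.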

[8] = molecular target: Opioid receptors; mu & kappa (Homo sapiens) (UniProt P41145+P35372); assay: Selectivity for human kappa opioid receptor over human mu opioid receptor; type: protein assay
Opioid receptors; mu & kappa (Homo sapiens), sequence (P35372 whole entry, looked up): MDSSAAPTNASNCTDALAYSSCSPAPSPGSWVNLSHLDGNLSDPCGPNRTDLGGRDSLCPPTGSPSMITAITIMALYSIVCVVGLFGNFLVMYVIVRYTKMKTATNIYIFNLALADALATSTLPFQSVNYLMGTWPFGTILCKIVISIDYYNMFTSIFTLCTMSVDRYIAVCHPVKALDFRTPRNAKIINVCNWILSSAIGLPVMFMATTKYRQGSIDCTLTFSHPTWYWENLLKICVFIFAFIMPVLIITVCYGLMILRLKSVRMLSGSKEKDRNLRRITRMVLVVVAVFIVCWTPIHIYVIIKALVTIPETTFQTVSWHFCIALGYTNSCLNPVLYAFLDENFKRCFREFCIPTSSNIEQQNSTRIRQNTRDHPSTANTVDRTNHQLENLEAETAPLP
Opioid receptors; mu & kappa (Homo sapiens), sequence (P41145 whole entry, looked up): as the sequence (P41145 whole entry) above

[9] = molecular target: T3, Kappa-type opioid receptor; assay: Displacement of [3H]U-69593 from human kappa opioid receptor expressed in CHO membrane; type: cell membranes; summary of the method: as §1
Mu-type opioid receptor [10] = molecular target: T1, Mu-type opioid receptor; assay: Antagonist activity at human mu opioid receptor expressed in CHO membrane assessed as inhibition of DAMGO-induced [35S]GTP-gamma-S binding; type: functional, cell membranes; summary of the method: as §2
[11] = molecular target: T3, Kappa-type opioid receptor; assay: Agonist activity at human kappa opioid receptor expressed in CHO membrane assessed as stimulation of [35S]GTP-gamma-S binding; type: functional, cell membranes; summary of the method: as §3

T1 sequence (P35372 whole entry): as the sequence (P35372 whole entry, looked up) above

| Structure (SMILES) | Ki (Mu-type opioid receptor [1]) [nM] | EC50 [2] [nM] | Emax [2] [%] | Activity [3] | Ki [4] [nM] | Activity [5] | Ratio Ki [6] | EC50 (Mu-type opioid receptor [7]) [nM] | Emax (Mu-type opioid receptor [7]) [%] | Ratio Ki [8] | Ki [9] [nM] | IC50 (Mu-type opioid receptor [10]) [nM] | Imax (Mu-type opioid receptor [10]) [%] | EC50 [11] [nM] | Emax [11] [%] | IC50 [3] [nM] | Imax [3] [%] | IC50 [5] [nM] | Imax [5] [%] |
| --- | --- | --- | --- | --- | --- | --- | --- | --- | --- | --- | --- | --- | --- | --- | --- | --- | --- | --- | --- |
| COc1ccc2c(c1)[C@]13CCN(CC4CC4)[C@H](C2)[C@@H]1Cc1c([nH]c2ccccc12)C3 | 5.9 | 1.5 | 56 | inactive | 1.5 | inactive | 1 | 1.7 | 72 | 4 | 1.4 | 440 | 43 | 24 | 68 | – | – | – | – |
| Oc1ccc2c(c1)[C@]13CCN(CC4CC4)[C@H](C2)[C@@H]1Cc1c([nH]c2ccccc12)C3 | 1.1 | 0.16 | 22 | – | 0.19 | – | 0.3 | 92 | 47 | 2 | 0.64 | 12 | 84 | 61 | 67 | 1.2 | 73 | 17 | 49 |
| CN1CC[C@]23Cc4nc(N)sc4C[C@H]2[C@H]1Cc1ccc(O)cc13 | 0.49 | 8.4 | 67 | inactive | 4.2 | inactive | 2 | 140 | 42 | 0.2 | 2.2 | – | 45 | 21 | 44 | – | – | – | – |
| Nc1nc2c(s1)C[C@H]1[C@H]3Cc4ccc(O)cc4[C@@]1(CCN3CC1CC1)C2 | – | 0.17 | 49 | inactive | 0.23 | inactive | – | – | – | – | 0.07 | – | – | 0.34 | 37 | – | – | – | – |
| COc1ccc2c(c1)[C@]13CCN(C)[C@H](C2)[C@@H]1Cc1c([nH]c2ccccc12)C3 | 340 | – | – | – | 35 | – | 0.1 | – | – | 0.9 | 390 | – | – | – | – | – | – | – | – |
| CN1CC[C@]23Cc4[nH]c5ccccc5c4C[C@H]2[C@H]1Cc1ccc(O)cc13 | 22 | 0.47 | 23 | – | 0.35 | – | 0.03 | – | – | 1.6 | 14 | – | – | – | – | 1.5 | 45 | – | – |
| Oc1ccc2c(c1)[C@]13CCN(CC4CCC4)[C@H](C2)[C@@H]1Cc1c([nH]c2ccccc12)C3 | 3.9 | 0.8 | 37 | – | 0.17 | inactive | 0.2 | 110 | 68 | 4 | 1 | – | 23 | 190 | 87 | 0.6 | 55 | – | – |
| COc1ccc2c(c1)[C@]13CCN(CC4CCC4)[C@H](C2)[C@@H]1Cc1c([nH]c2ccccc12)C3 | 330 | 23 | 54 | inactive | 8.7 | – | 0.1 | – | – | 4 | 89 | – | – | – | – | – | – | – | – |
| Nc1nc2c(s1)C[C@H]1[C@H]3Cc4ccc(O)cc4[C@@]1(CCN3CC1CCC1)C2 | 0.37 | 2.5 | 51 | inactive | 1.1 | – | 8 | 2.6 | 33 | 3 | 0.14 | 26 | 68 | 2.6 | 40 | – | – | 93 | 44 |
